Sampled rows, rich in hits. Any-hit rate of the full collection: about 3.4%.
SF-1 act – activates the human nuclear receptor SF-1. CHO-K1 Gal4-SF-1 LBD luciferase reporter; % increase over DMSO SF-1-specific signal. activation, % at 10 µM. 65,000 tested, 1.9% active. AID 522;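 active = activation above the mean activation of all tested compounds plus 3 SD, cut at about 50% in these data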
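System: CHO-K1 cells with Gal4–hSF-1 LBD chimera plus Gal4-driven luciferase; quantity: 4,000 CHO-K1 cells per well; compound: one dose, 10 µM compound, 1% DMSO; times: 20 h compound treatment, 37 °C; measured by: SteadyLite luciferase luminescence; read-out: percent activation versus DMSO; benchmarks: DMSO and mock-transfected background; replicates: one test per compound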
JNK3 blocker – inhibitors of human JNK3 kinase. 60,000 tested, 0.61% active. purified JNK3 kinase activity, HTS. inhibition, % at 8 µM; in the data active = inhibition above about 17%;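 also: 0% = DMSO and 100% = reference inhibitor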
RORa activator – activators of human nuclear receptor RORA; AID 560; 65,000 tested, 1.5% active; activation, % at 10 µM; CHO-K1 Gal4-RORA LBD luciferase reporter, luminescence; percent increase over mock-subtracted basal signal;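 active = activation above the mean of all tested compounds plus 3 SD, cut at about 49% in these data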;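 also: 0% = DMSO-treated RORA cells and 100% = added signal equal to DMSO minus mock-transfected cells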
PKA kinase inh – PKA (human) kinase inhibition | P17612 | PKA Kemptide phosphorylation, Kinase-Glo ATP luminescence | inhibition, % at 6 µM | 65,000 tested, 0.1% active;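 active = inhibition above the screen-wide mean inhibition plus 3 SD, cut at about 21% in these data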
ROCK2 inh – inhibitors of human Rho kinase 2 | O75116 | purified ROCK2, Kinase-Glo ATP depletion luminescence | inhibition, % at 6 µM | 60,000 tested, 0.35% active | AID 604;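 active = inhibition above the screen-wide mean inhibition plus 3 SD, cut at about 18% in these data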;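 also: plate controls were DMSO wells for no effect and Y-27632 control wells after no-enzyme background subtraction for full effect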
WNV protease inh – blocks West Nile virus NS2B-NS3 protease activity | 65,000 tested, 0.18% active | z-score (no concentration beside the values) | P06935 | WNV NS2B-NS3 protease, fluorogenic substrate Ex360/Em465; stronger effect = lower value | AID 577; in the data active = z-score below about -3
Target sequence (P06935 1371-1501 limits assumed): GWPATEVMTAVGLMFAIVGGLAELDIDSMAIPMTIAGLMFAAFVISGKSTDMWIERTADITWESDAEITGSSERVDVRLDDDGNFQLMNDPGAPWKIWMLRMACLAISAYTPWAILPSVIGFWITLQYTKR
Target sequence (P06935 1502-1679 limits assumed): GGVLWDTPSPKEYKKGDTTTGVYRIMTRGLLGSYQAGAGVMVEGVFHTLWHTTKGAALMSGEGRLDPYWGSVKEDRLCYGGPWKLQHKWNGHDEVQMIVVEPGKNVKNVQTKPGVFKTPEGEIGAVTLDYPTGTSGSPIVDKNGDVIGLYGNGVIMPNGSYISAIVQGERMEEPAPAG
Active calls of the source: *; x = no result shown.

SMILES	SF-1 act	JNK3 blocker	RORa activator	PKA kinase inh	ROCK2 inh	WNV protease inh
COc1ccc(CNc2ccc(C(=O)O)cc2)cc1	78*	0	13	7	8	0.0023
COc1ccc(OC)c(C2C(C(N)=O)=C(C)Nc3nc(-c4cccc(Cl)c4)nn32)c1 (stereo not given)	-15	-2	-31	6	0	-4.8*
COc1ccccc1OCc1csc(NC(=O)c2ccco2)n1	67*	-2	21	6	5	-0.75
O=C(Cn1nc(C(F)(F)F)c2c1CCC2)N1CCN(c2ccccc2)CC1	-31	0	22	5	-4	0.4
Cc1cc(OCC(=O)Nc2ccc3c(c2)OCCO3)ccc1Cl	-7	-7	-15	10	6	-0.37
CCOC(=O)c1sc(NC(=O)c2ccc(CC)s2)nc1C	119*	0	72*	10	10	-0.51
Cc1nnc2c3cnn(-c4ccc(Cl)cc4)c3ncn12	25	x	65*	5	x	-0.46
CCOc1cc(-c2cc(-c3ccc(N)cc3)nc(N)c2C#N)ccc1O	54*	14	32	14	7	-0.36
O=C(CN1C(=O)CCC1=O)Nc1nc(-c2ccccn2)cs1	-4	-4	-7	6	4	1.9
CCC(=O)Nc1ccc(NC(=O)c2ccccn2)cn1	39	-4	65*	7	1	0.67
Cn1c(SCc2ccc(F)cc2)nnc1-c1cccs1	51*	2	38	15	9	0.34
S=P(c1ccc(N2CCOCC2)cc1N1CCOCC1)(N1CCOCC1)N1CCOCC1	-4	-5	-19	9	6	-0.57
C(=N\c1nc2ccccc2n1CCN1CCCCC1)/c1cccs1	5	-2	-16	5	19*	-0.1
CN(C)c1cccc(C(=O)NC2CCCCCC2)c1	75*	-1	26	5	7	-0.68
Cn1c(C(=O)NCCc2c[nH]c3ccccc23)cc2sccc21	79*	-1	74*	4	4	3.2
Nc1c(C(=O)NCc2ccc3c(c2)OCO3)c2nc3ccccc3nc2n1CCCN1CCOCC1	0	-2	27	6	4	-0.22
N=C1C(c2nc3ccccc3s2)=C(O)CN1CCCO	23	7	23	1	-1	1.1
Cc1ccc(C)n1Cc1ccc(C(=O)O)cc1	17	-8	2	3	-2	0.69
COc1ccccc1C1CC(c2ccc(Cl)cc2)Nc2ncnn21 (stereo not given)	-10	1	2	8	9	-0.52
OC(COc1ccc2ccccc2c1Cl)CN1CCOCC1 (stereo not given)	54*	8	49	12	6	0.54
CC(=O)C1=C(C)NC(SCC(=O)c2ccccc2)=C(C#N)C1CC(C)C (stereo not given)	-7	9	27	3	-2	-0.95
COCc1nc(-c2ccc(-c3ccccc3)nc2OC)no1	32	x	72*	-4	x	-0.65
COc1ccccc1OCc1nnc(SCC(=O)c2cc(Cl)ccc2OC)o1	-13	1	3	2	2	-0.4
COC(=O)c1cccc(C(=O)Nc2ccc(C)cc2)n1	50*	1	23	1	-3	-0.97
Cc1ccc(C(=O)Nc2sc3c(c2C(=O)O)CCCCC3)o1	33	5	77*	2	-6	-1.3
SMILES	SF-1 act	JNK3 blocker	RORa activator	PKA kinase inh	ROCK2 inh	WNV protease inh
COc1ccc(-c2nnc(SCc3nnc(-c4ccccc4)o3)n2-c2ccccc2)cc1	-6	-7	16	6	6	0.56
Nc1c(S(=O)(=O)c2cccc(Cl)c2)c2nc3ccccc3nc2n1/N=C/c1ccc(O)c(O)c1	-26	-2	6	31*	1	-0.63
Cc1ccc(C(=O)/C=C/Nc2ccccn2)cc1	-83	4	-90	-3	-24	-1.7
COc1cccc2cc(-c3nc(-c4cccs4)cs3)c(=O)oc12	33	-2	55*	4	0	1.3
O=C(Nc1ccc2c(c1)OCO2)c1cncc(Br)c1	53*	-1	14	8	-3	-0.4
O=C(CCN1C(=O)COc2ccccc21)NCc1cccs1	-7	-2	0	9	4	-1.2
O=C(Nc1ccccc1)N1CC=C(c2ccccc2)CC1	87*	-7	49*	5	4	-1.2
Cn1c(SCC(=O)N2CCCCC2)nc2cccnc21	10	9	-1	5	2	0.35
CC1CCN(S(=O)(=O)c2ccc(NC(=O)CN3CCN(c4ccccc4)CC3)cc2)CC1	4	0	-9	10	9	-0.61
COc1ccc(-c2cn3ccccc3n2)cc1OC	30	-13	49*	-9	-13	-0.79
Nc1ccc(-n2c(N)c(C(=O)NCc3ccc4c(c3)OCO4)c3nc4ccccc4nc32)cc1	-32	21*	20	0	3	-0.76
CCOC(=O)c1ccc2nc(NC(=O)c3cccs3)sc2c1	-2	x	-3	2	x	x
CCOc1cc(-c2noc(-c3cccnc3)n2)ccc1OC	20	2	23	4	9	0.37
CN(C(=O)c1cccnc1)c1nnc(-c2ccccn2)s1	70*	-8	39	6	0	2.1
CC1(C)Cc2nc3sc4c(SCC(=O)NCc5ccco5)ncnc4c3cc2CO1	81*	-10	28	-9	-7	0.03
O=C(N1CCOCC1)N1CCN(S(=O)(=O)N2CCOCC2)CC1	-9	1	-9	0	3	-0.47
O=C(NCC12CC3CC(CC(C3)C1)C2)c1cc2n(n1)C(C(F)(F)F)CC(c1ccco1)N2 (stereo not given)	-6	-2	5	7	3	0.66
Cc1cc(C)n(-c2ccc(C(=O)NC3=NCCS3)cc2)n1	33	3	51*	10	3	1.3
CC(C)C(NC(=O)C1CCCCC1)C(=O)Nc1ccncc1 (stereo not given)	-1	-1	4	14	76*	-1.4
COCCNC(=O)c1cc2sc3ccccc3c2s1	50*	-5	61*	7	12	0.6
Cn1c(COc2ccccc2)nnc1SCCC(=O)Nc1ccccc1	3	6	-6	1	4	-0.15
CC1CCc2nc(NC(=O)Cc3cccs3)sc2C1 (stereo not given)	63*	5	35	10	5	-0.58
Cc1ccccc1-n1nnnc1SCc1ncc(-c2ccccc2)o1	-11	-5	-4	-4	-2	0.22
O=C(CSc1nc2cc(Cl)ccc2o1)N1CCOCC1	12	-3	12	-1	3	0.39
Brc1cnn(-c2nc(N3CCOCC3)nc(N3CCOCC3)n2)c1	15	-1	-29	4	4	-0.39
COc1ccc(C(C)=O)cc1COC(=O)c1ccc(OCc2c(C)noc2C)cc1	8	4	-6	0	2	-0.61

Source: PubChem (several laboratories)
